{
  "source": "ChEMBL document CHEMBL1828575",
  "about": "“Design, synthesis and antiproliferative activities of biarylolefins based on polyhydroxylated and carbohydrate scaffolds” (Eur J Med Chem, 2011)",
  "key": {"[1]": {"assay": "Inhibition of sheep brain tubulin polymerization", "set-up": "species or system Ovis aries"}, "Ovis aries": {"species": "Ovis aries", "assay": "Inhibition of sheep brain tubulin polymerization at 10 uM", "how_it_was_run": "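Microtubule protein from sheep brain, purified by two assembly/disassembly cycles (37 °C/0 °C), in 100 mM MES pH 6.6, 1 mM EGTA, 0.5 mM MgCl₂. Compounds in DMSO were tested at a single concentration, with incubation at 37 °C for 10 min and then 0 °C for 5 min before measuring assembly rate, following a modified Guénard protocol.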"}},
  "note": "Active and inactive are the calls of the source. The rule behind the calls is not given here.",
  "data": [
    {"smiles": "COc1ccc(C(=O)c2cc(OC)c(OC)c(OC)c2)cc1O", "note": "[PHENSTATIN]", "values": [
      {"measurement": "IC50", "setting": "[1]", "value": 7.9, "unit": "µM"},
      {"measurement": "tubulin polymerization inhibition call (active/not active)", "setting": "Ovis aries", "value": "Active"}
    ]}
  ]
}
